Compounds with a hit are over-represented: about 4.1% of the library has one in this group of screens.
KCNK3 inh: human KCNK3 channel inhibition, primary screen; B-score at 10 µM; hit rate 0.84% among 340,000; CHO-KCNK3 thallium flux, FluxOR fluorescence; hits give low values;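 active = B-score under library mean minus 4 SD, starting fluorescence ratio at most library mean plus 5 SD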;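 note: more negative B-score means stronger inhibition of thallium flux through KCNK3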
hERG rescue: shields human hERG channel from block by proarrhythmic agents. Q12809. CHO-hERG, FluxOR thallium flux, dofetilide IC70 present. activation (rescue from dofetilide block), less the hit threshold, % at 10 µM. hit rate 0.51% among 310,000. AID 1511;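 active = activation above the mean of controls blocked by dofetilide plus 5 SD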;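 note: thallium influx through hERG after potassium depolarization seen as dye fluorescence rise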
KCC2 mod: modulates chloride dependent transport by human KCC2; hit rate 2.2% among 190,000; B-score of Tl+ flux slope (higher = more flux/activation; lower = inhibition) at 10 µM; KCC2 cells, thallium flux FluoZin-2 fluorescence; Q9H2X9;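 active = thallium flux slope and its plate-corrected score both differing from the plate sample mean at a set confidence after two filtering rounds, in either direction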;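 note: slope of fluorescence scaled to starting intensity during 10 to 20 s after thallium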
KCNQ1 pot: potentiates or activates the human KCNQ1 potassium channel; CHO-K1 KCNQ1, thallium flux FluxOR fluorescence; hits give high values; B-score at 10 µM; hit rate 0.35% among 310,000; AID 2648;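 active = fluorescence ratio B-score, a plate-corrected score, at least three library SD, with initial intensity B-score within 5 SD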
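assay system = KCNQ1-transfected CHO-K1 cells | medium = assay buffer with matched DMSO | probe or stimulus = depolarizing K+/Tl+ stimulus, K2SO4 and Tl2SO4 each 12.5 mM in 5x stock | dosing = single dose | incubation = dye 90 min, compound 20 min, room temperature | detection = kinetic FluxOR fluorescence, 10 s baseline plus 110 s post-stimulus | evaluation = ratio B score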
KCNK9 block: blocks the human KCNK9 two-pore domain potassium channel; HEK293 KCNK9, FluxOR thallium flux fluorescence; hits give low values; B-score at 10 µM; hit rate 1.2% among 310,000;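 active = ratio B-score over 3 SD below the library mean, with starting fluorescence within 5 SD of its mean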;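 note: negative B-score means less thallium flux so channel inhibition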
Target sequence (Q9NPC2 whole entry, looked up, the tested form may be a part): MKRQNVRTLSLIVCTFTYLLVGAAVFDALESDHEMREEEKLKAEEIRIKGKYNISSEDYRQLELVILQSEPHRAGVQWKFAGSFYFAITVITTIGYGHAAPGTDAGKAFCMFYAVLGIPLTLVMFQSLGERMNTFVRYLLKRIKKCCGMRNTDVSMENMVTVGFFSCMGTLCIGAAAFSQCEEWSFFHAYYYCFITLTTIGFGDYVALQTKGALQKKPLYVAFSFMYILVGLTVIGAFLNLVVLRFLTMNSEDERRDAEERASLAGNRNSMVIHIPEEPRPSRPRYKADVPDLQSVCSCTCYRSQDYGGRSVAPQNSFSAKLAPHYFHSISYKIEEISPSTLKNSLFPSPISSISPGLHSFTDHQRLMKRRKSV
KCNQ1 inh: blocks the human KCNQ1 potassium channel | P51787 | CHO-K1 KCNQ1, FluxOR thallium flux fluorescence; hits give high values | B-score at 10 µM | hit rate 1.3% among 310,000;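 active = compounds whose thallium flux B-score, printed positive for inhibition, exceeds three library SD while starting fluorescence stays within three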;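 note: channel opened by potassium depolarization with thallium stimulus after 20 min compound exposure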
Large screens that a line does not name were inactive.

Cc1ccc(S(=O)(=O)/C(C#N)=C/c2c(N3CCOCC3)nc3c(C)cccn3c2=O)cc1	none
CCCCC(Nc1ncnc2ccccc12)C(=O)O (stereo not given)	KCNQ1 pot 16
O=S(=O)(c1ccccc1)N1N=C(c2cccs2)CC1c1ccc(F)cc1 (stereo not given)	none
O=C(CSc1nc2ccccc2c(=O)n1-c1ccccc1)N1CCc2ccccc21	none
CC(C)c1ccc(NC(=O)C(c2ccc3c(c2)OCO3)N2CCC3(CC2)OCCO3)cc1 (stereo not given)	none
O=C1C=CC(=O)c2c(O)c(N3CCN(CCO)CC3)c(Cl)c(O)c21	KCNK3 inh -10.8 (no result: hERG rescue, KCC2 mod, KCNQ1 pot, KCNK9 block, KCNQ1 inh)
COC(=O)c1sc(NC(=S)NNC(=O)c2c(Br)c(C)nn2C)c(C(=O)OC)c1C	KCNQ1 inh 6 (no result: KCC2 mod)
O=C(C[n+]1ccccc1)N/N=C/c1ccc(Br)cc1	none (no result: hERG rescue, KCC2 mod, KCNQ1 pot, KCNK9 block, KCNQ1 inh)
CCN(CC)S(=O)(=O)c1ccc(NC(=O)C2CC(=O)N(c3ccc4c(c3)OCCO4)C2)cc1 (stereo not given)	none (no result: hERG rescue, KCC2 mod, KCNQ1 pot, KCNK9 block, KCNQ1 inh)
CN(CCCS(=O)(=O)[O-])c1ccc(/C=C/c2ccc3ccccc3[n+]2C)cc1	none (no result: KCC2 mod)
O=S(=O)(NCc1cccs1)c1ccc(Br)cc1	none (no result: KCC2 mod)
O=S1(=O)Nc2c(ccc3cccnc23)-c2ccccc21	KCC2 mod 4.06
NS(=O)(=O)c1ccc(NC(=S)NCc2cccs2)cc1	hERG rescue 6.6
c1csc(-c2nc3ccccn3c2NC2CCCCC2)c1	none
CCC(C(=O)Nc1ccccc1N1CCCC1)c1ccccc1 (stereo not given)	none (no result: KCC2 mod)
Cc1ccc(-c2cc(C(=O)Nc3cc(C)ccc3O)no2)cc1	KCNK9 block -7.8 (no result: KCC2 mod)
CC(C)(C)OC(=O)NCCCCCc1nnc(SCC(N)=O)o1	hERG rescue 4.6
CCCCN(CCCC)C(=S)N/N=C/c1c(C)[nH]n(-c2ccccc2)c1=O	KCC2 mod 22.9, KCNQ1 pot 29
O=C(Nc1ccccc1)c1ccccc1OS(=O)(=O)c1ccccc1	none (no result: KCC2 mod)
CCOc1ccccc1C(=O)Nc1cccc2ccccc12	none (no result: KCC2 mod)
Cc1ccc(C(NC(=O)C2CCCCC2)c2c(O)ccc3ccccc23)cc1 (stereo not given)	KCNQ1 inh 9
CCOC(=O)c1sc(NC(=O)c2cc(-c3ccccc3)nc3ccccc23)c(C#N)c1C	KCNQ1 inh 8 (no result: KCC2 mod)
O=[N+]([O-])c1ccc(NNC(=S)Nc2ccc(F)cc2)cc1	KCNQ1 inh 7
O=C(NC1CCCC1)c1cc(-c2ccc(Cl)cc2Cl)on1	none (no result: KCC2 mod)
Cc1ccccc1-n1c(-c2ccc(Br)o2)n[nH]c1=S	none (no result: KCC2 mod)
CCOc1ccccc1C(=O)Nc1ccccc1O	KCNK9 block -6.7
OC(CNCc1ccccc1)(c1ccc(F)cc1)c1ccc(F)cc1	KCNK9 block -7.7
